MBD2 inh = MBD2-methylated oligo binding inhibition | Q9UBB5 | TR-FRET, MBD2 binding to methylated oligonucleotide | inhibition, % at 4.4 µM | hit rate 0.31% among 370,000; in the data active means inhibition above about 13%
Target sequence (Q9UBB5 whole entry, looked up): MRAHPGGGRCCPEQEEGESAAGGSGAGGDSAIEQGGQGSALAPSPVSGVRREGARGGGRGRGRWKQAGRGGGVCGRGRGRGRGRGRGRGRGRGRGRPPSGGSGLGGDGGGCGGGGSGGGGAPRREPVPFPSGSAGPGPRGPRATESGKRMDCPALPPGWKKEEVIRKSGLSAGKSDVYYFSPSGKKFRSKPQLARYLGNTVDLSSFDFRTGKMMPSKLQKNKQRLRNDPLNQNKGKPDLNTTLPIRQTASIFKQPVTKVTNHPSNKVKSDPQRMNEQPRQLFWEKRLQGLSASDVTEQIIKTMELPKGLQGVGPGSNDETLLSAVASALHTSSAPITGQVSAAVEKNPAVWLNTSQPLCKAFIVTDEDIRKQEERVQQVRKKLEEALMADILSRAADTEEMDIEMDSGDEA
LEDGF integ inh = blocks HIV-1 LEDGF/p75-dependent DNA integration; TR-FRET IN-LEDGF/p75 DNA integration, Eu/Cy5; AID 743269; inhibition, % at 3.7 µM; hit rate 0.64% among 370,000;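 active means inhibition above the screen-wide mean plus 3 SD, cut at about 13% in these data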;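 further: signal is the Cy5 over europium emission ratio at 671 and 618 nm; 0% = plate median of compound wells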
HCV core dimer = HCV core protein dimerization inhibition | TR-FRET GST/Flag-core106 dimerization, 1536-well | inhibition, % at 5 µM | hit rate 0.33% among 300,000 | AID 1899;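 active means inhibition above the mean of all tested compounds plus 3 SD, set per screening campaign, cut at about 45% in these data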
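test system = GST/Flag-tagged HCV core106 proteins | probe or stimulus = Eu donor and XL665 acceptor anti-tag antibodies | times = compound-protein-antibody incubation 4 h at 22.5 °C | signal = TR-FRET, excitation 340 nm, emission 617 and 671 nm | measure = percent inhibition of core106 dimerization signal | controls = wells lacking GST-core106 and wells with excess unlabelled core106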
TDP2 absorb = blocks human TDP2 phosphodiesterase activity; O95551; recombinant TDP2, T5PNP hydrolysis, p-nitrophenol absorbance 415 nm; inhibition, % at 12.8 µM; hit rate 0.34% among 370,000; AID 720702;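 active means inhibition above the mean of all tested compounds plus 3 SD, set per campaign, cut at about 25% in these data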;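 further: 0% = DMSO with enzyme and 100% = buffer with substrate but no TDP2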
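Assay system: recombinant human TDP2 / Reagent: T5PNP substrate at 5 mM, a TopII-DNA adduct mimic / Measured by: epi absorbance from released p-nitrophenol / Evaluation: % inhibition relative to enzyme-containing and enzyme-free wells / Control set: enzyme-free and DMSO wells / Replicates: each compound tested once, singlicate / Schedule: enzyme reaction with compound for 2 h at 37 °C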
UHRF1 binding = UHRF1 methyl-DNA binding inhibition; Q96T88; UHRF1 binding to methylated oligo, TR-FRET; inhibition, % at 4.4 µM; AID 687016; hit rate 0.75% among 370,000; in the data active means inhibition above about 21%;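 further: UHRF1 SRA domain binding a hemimethylated CpG hairpin DNA probe; 0% = median of test compound wells and 100% = reference inhibitor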
An asterisk follows results filed as active; x = not tested or not shown. Sampled rows, rich in hits. Any-hit rate of the full collection: about 1.8%.

SMILES	MBD2 inh	LEDGF integ inh	HCV core dimer	TDP2 absorb	UHRF1 binding
COc1ccc(CCC(=O)Nc2c(-c3ccc(N(C)C)cc3)[nH][nH]c2=O)cc1	12	28*	x	60*	17
Nc1c(/C=C2/C=CC(=O)C(O)=C2)c(=O)nc2sc(CC(=O)N3CCCC3)nn12	-3	8	-9	0	9
O=C1CCC[C@H]2C[C@H](NCc3cccc(F)c3)CC[C@]23CCCN13	4	-2	x	-3	0
CC(=O)CC[C@H]1CC[C@]2(CCCN(Cc3nccn3C)C2)O1	2	-5	x	-3	1
Cc1ccc(NC(=O)CN2C(=O)S/C(=C/c3ccc(-c4cccc(C(=O)O)c4)o3)C2=O)cc1	8	5	x	-9	23*
COc1ccc(NC(=S)Nc2ccccc2)cc1	-2	1	3	3	0
Cc1noc(C)c1S(=O)(=O)NCc1ccc(CN(C)C)cc1	3	0	x	14	33*
COc1ccc(-n2c(SCC(=O)Nc3ccccc3)nnc2-c2ccoc2C)cc1	2	1	13	-7	1
CCN(C(=O)COC(=O)/C=C/c1cnc2ccccc2n1)c1ccccc1	-1	-4	9	-4	26*
C[C@H]1[C@@H](OC(=O)Nc2ccc(C(F)(F)F)cc2)CC[C@@]23CCCN2C(=O)CCC[C@@H]13	-5	-3	x	-6	-2
O=C(CSc1nnc(-c2cccs2)o1)c1cccc([N+](=O)[O-])c1	-3	2	x	-11	0
COc1ccc2c(CC(=O)OCC(=O)Nc3sc4c(c3C#N)CCC(C)C4)coc2c1 (configuration not stated)	-1	-3	-4	2	41*
COc1ccc(-n2cc(COC(=O)NCCc3c[nH]c4ccccc34)nn2)cc1	-1	4	x	1	3
Cc1ccc(NC(=O)c2cccc3c2-c2ccccc2C3=O)c(C)c1	0	-4	x	6	-3
COc1ccc(-c2noc(C3CCCN(C(=O)NC4CCC(C)CC4)C3)n2)cc1 (configuration not stated)	-1	-3	x	6	-2
O=C(Nc1nc2ccc(F)cc2s1)C1CCN(S(=O)(=O)c2cc([N+](=O)[O-])ccc2Cl)CC1	0	3	46*	7	2
CCCCNc1ccc(C(F)(F)F)cc1S(=O)(=O)NCCc1ccc(F)cc1	12	6	x	-1	23*
Cc1nn(-c2ccccc2)c2c1C(c1ccc(F)cc1F)C(C#N)=C(N)O2 (configuration not stated)	-3	9	0	62*	4
CCC(=O)N(CCC(Cc1ccccc1)c1ccc2c(c1)OCO2)Cc1ccccc1F (configuration not stated)	3	1	8	-10	25*
O=C(O)c1ccc(-c2ccc(/C=c3/sc4nc5ccccc5n4c3=O)o2)cc1Cl	8	8	10	17	40*
Cc1nc2c(nc1C)C(=O)c1ccccc1C2=O	-11	2	x	6	-1
COc1ccc(S(=O)(=O)/N=C2\C=C(Nc3ccc(O)cc3)C(=O)c3ccccc32)cc1	-6	65*	-22	67*	0
Cc1ccc(Cl)cc1N1CCN(C(=O)CSc2ccsc2[N+](=O)[O-])CC1	3	-1	57*	-10	-3
CCCc1nnc(NC(=O)CCC(=O)N2CCN(c3ccccc3)CC2)s1	5	-2	10	-2	1
COc1ccc(C2(c3ccc(OC)cc3)NC(=O)N(CC(=O)Nc3ccc(C(N)=O)cc3)C2=O)cc1	10	5	12	8	42*
SMILES	MBD2 inh	LEDGF integ inh	HCV core dimer	TDP2 absorb	UHRF1 binding
C/C(=N\OCc1ccc(C#N)cc1)c1ccccc1	0	-4	2	10	71*
COC(=O)[C@H](CC(C)C)N(CCc1cn(Cc2ccccc2)nn1)S(=O)(=O)c1ccccc1Br	3	1	x	0	-1
CCOC(=O)c1sc(NC(=S)NC(=O)C2CCCC2)cc1C	3	1	46*	1	0
O=C(CCC(=O)c1ccc[nH]1)c1ccc(Cl)cc1	-3	4	53*	9	1
COc1ccc(C(N)c2csc(Nc3cc(Oc4ccccc4)ncn3)n2)cc1 (configuration not stated)	0	3	x	-4	0
Clc1c(-c2ccccc2)nc2ccccn12	6	-8	-16	-5	1
O=C(NNS(=O)(=O)c1ccccc1)c1ccncc1	0	2	-7	-6	-2
COc1ccc(C2C(C(=O)Nc3ccc(F)cc3F)CCC(=O)N2c2ccc(OC)cc2)cc1 (configuration not stated)	1	2	x	-13	0
Cc1sc(NC(=O)CSc2n[nH]c(N)n2)c(C#N)c1C	4	-1	x	-3	0
COC(=O)c1ccc(/C=C/c2c(-c3ccsc3)sc3ccccc23)cc1	-1	2	5	0	23*
CN(CCO)c1cccc2c1S(=O)(=O)N(Cc1cn(Cc3cccc(F)c3)nn1)Cc1ccccc1O2	0	-1	x	1	2
O=C(CSc1nnc(-c2ccccc2)n1-c1ccc(Cl)cc1)Nc1ccc(OCc2ccccc2)cc1	-2	1	x	-1	0
COc1ccccc1NC(=O)OC1CCC12CCCCC2 (configuration not stated)	2	-3	x	1	1
CCc1nnc(NC(=O)CN2CCN(C(=O)c3ccccc3)CC2)s1	12	0	3	-6	24*
COc1ccccc1-c1ccc(SCc2cccc(F)c2)nn1	-6	-5	4	-5	58*
O=C(CCC1CCCCC1)Nc1nncs1	-4	-1	8	4	26*
C[C@H]1[C@H](NC(=O)c2cccc(Cl)c2)CC[C@@]23CCCN2C(=O)CCC[C@@H]13	3	2	x	1	-3
CNC(=O)c1c(NC(=O)c2ccco2)sc2c1CCCC2	7	-2	1	5	2
CC(=O)Nc1ccc(O)c(-c2nc3ccccc3s2)c1	1	-5	-10	-2	39*
CCCCCCSc1ccc([C@H]2N[C@@](Cc3ccccc3)(C(=O)OC)[C@H]3C(=O)N(CC)C(=O)[C@@H]23)cc1	1	-1	7	-5	-2
Cc1cc(NC(=O)c2ccccc2F)nc2c1c(=O)oc1ccccc12	1	1	12	1	22*
CC(NCc1ccco1)C(=O)N1CCOCC1 (configuration not stated)	4	2	x	9	-3
C[C@H]1C(=O)N2[C@@H](C[C@]3(c4c[nH]c5ccccc45)c4ccccc4N(S(=O)(=O)c4ccccc4)[C@H]23)C(=O)N1C	4	-2	x	4	2
